Results published in ChEMBL document CHEMBL5653631, “A Potent and Selective ULK1 Inhibitor Suppresses Autophagy and Sensitizes Cancer Cells to Nutrient Stress” (iScience, 2018).

Assays:
[1] = target: T1, Beta-adrenergic receptor kinase 1 (Homo sapiens) (UniProt P25098); assay: Inhibition of human recombinant BARK1 at 40 nM related to control ULK1
T1 sequence (whole entry): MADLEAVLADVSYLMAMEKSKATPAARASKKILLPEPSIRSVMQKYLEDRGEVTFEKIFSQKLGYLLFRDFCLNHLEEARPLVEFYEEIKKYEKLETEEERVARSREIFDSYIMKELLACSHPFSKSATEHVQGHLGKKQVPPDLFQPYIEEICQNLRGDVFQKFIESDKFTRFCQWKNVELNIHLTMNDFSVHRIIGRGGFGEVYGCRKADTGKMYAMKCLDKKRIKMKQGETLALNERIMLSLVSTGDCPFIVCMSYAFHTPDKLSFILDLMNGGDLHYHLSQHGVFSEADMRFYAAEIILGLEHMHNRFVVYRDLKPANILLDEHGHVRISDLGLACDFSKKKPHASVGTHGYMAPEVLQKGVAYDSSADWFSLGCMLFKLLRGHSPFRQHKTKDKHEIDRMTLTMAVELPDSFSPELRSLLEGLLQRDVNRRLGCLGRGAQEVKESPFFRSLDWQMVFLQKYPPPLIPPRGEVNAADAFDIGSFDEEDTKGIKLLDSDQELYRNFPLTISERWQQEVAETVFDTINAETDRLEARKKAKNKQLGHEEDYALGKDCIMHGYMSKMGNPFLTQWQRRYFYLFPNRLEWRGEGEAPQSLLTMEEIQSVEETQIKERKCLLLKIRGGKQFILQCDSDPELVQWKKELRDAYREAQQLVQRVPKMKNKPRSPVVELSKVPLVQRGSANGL
In short: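 Radiometric activity assays in a panel of 327 human recombinant kinases, each run in duplicate at one inhibitor concentration. Activity remaining is expressed as percent of vehicle control, and percent inhibition is calculated as 100% minus percent activity remaining.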

[2] = target: Serine/threonine-protein kinase 32C (Homo sapiens) (UniProt Q86UX6); assay: Inhibition of human recombinant YANK3 at 15 nM in presence of ATP by radiometric assay relative to control
Sequence of Serine/threonine-protein kinase 32C (Homo sapiens) (Q86UX6 whole entry): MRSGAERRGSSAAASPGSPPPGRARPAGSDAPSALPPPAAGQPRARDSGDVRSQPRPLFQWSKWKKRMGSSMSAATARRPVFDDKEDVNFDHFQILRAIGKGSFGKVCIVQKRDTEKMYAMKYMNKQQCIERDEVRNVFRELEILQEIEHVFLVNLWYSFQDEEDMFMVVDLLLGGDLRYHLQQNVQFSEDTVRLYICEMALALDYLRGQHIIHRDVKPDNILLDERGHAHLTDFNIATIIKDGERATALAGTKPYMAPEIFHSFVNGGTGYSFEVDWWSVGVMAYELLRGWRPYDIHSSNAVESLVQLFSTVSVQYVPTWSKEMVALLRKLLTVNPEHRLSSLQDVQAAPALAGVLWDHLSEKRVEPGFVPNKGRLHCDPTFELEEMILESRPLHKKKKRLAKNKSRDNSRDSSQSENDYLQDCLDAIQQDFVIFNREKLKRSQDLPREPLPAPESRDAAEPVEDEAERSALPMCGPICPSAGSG

[3] = target: Calcium/calmodulin-dependent protein kinase type II subunit gamma (Homo sapiens) (UniProt Q13555); assay: Inhibition of human recombinant CaMK2g at 500 nM in presence of ATP by radiometric assay relative to control
Sequence of Calcium/calmodulin-dependent protein kinase type II subunit gamma (Homo sapiens) (Q13555 whole entry): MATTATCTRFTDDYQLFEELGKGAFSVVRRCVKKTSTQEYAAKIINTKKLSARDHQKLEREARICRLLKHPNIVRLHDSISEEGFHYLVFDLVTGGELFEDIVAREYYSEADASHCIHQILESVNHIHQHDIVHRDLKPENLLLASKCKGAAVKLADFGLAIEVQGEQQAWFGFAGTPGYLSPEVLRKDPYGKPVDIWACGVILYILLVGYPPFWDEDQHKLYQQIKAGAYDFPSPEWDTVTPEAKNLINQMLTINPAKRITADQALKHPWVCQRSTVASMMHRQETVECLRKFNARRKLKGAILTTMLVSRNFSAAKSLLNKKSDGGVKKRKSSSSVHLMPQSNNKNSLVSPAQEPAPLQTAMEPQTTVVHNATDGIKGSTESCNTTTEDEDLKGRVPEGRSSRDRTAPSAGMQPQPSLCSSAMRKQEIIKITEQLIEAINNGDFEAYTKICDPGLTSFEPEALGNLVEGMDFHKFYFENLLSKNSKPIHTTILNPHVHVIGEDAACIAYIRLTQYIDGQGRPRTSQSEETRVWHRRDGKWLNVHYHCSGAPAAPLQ

[4] = target: T2, Serine/threonine-protein kinase 17A (Homo sapiens) (UniProt Q9UEE5); assay: Inhibition of human recombinant DRAK1 at 500 nM in presence of ATP by radiometric assay relative to control
T2 sequence (whole entry): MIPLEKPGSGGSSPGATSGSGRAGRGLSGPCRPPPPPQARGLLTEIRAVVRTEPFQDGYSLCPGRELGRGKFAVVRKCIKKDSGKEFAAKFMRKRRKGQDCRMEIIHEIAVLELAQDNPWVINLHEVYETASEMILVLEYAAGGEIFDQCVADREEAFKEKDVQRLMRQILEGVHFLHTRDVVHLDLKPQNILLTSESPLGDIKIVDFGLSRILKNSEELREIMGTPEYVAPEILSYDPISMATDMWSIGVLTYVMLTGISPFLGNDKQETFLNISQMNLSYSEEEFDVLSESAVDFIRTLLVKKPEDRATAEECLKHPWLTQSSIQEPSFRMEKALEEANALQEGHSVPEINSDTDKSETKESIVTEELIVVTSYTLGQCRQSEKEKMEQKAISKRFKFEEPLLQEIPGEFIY

[5] = target: Serine/threonine-protein kinase N1 (Homo sapiens) (UniProt Q16512); assay: Inhibition of human recombinant PKN1 at 500 nM in presence of ATP by radiometric assay relative to control
Sequence of Serine/threonine-protein kinase N1 (Homo sapiens) (Q16512 2-942 limits assumed): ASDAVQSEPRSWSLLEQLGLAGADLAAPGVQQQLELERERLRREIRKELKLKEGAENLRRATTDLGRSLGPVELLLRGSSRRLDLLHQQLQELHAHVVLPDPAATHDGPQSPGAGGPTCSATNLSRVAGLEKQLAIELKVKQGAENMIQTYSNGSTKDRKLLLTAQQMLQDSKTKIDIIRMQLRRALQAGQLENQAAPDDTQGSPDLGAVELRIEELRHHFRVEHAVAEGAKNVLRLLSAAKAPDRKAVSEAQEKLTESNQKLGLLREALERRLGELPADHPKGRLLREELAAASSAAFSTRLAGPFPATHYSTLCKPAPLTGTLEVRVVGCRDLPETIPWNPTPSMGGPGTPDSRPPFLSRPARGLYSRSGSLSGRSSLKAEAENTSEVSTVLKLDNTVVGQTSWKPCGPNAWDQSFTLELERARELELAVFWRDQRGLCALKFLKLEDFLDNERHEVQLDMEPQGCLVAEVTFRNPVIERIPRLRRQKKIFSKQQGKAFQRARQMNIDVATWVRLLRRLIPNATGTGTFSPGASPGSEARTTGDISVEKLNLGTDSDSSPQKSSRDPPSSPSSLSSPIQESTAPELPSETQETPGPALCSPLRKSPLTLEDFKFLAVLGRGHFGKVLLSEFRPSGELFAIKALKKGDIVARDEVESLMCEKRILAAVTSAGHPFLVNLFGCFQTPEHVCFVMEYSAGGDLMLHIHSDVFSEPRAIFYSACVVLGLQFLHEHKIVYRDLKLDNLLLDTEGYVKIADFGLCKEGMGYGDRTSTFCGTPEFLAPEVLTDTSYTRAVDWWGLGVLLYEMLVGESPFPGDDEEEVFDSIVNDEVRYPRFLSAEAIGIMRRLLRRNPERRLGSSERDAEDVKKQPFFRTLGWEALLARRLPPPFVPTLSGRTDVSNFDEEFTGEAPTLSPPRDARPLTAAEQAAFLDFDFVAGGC

[6] = target: T3, Activin receptor type-1B (Homo sapiens) (UniProt P36896); assay: Inhibition of human recombinant ALK4 at 500 nM related to control ULK1
T3 sequence (whole entry): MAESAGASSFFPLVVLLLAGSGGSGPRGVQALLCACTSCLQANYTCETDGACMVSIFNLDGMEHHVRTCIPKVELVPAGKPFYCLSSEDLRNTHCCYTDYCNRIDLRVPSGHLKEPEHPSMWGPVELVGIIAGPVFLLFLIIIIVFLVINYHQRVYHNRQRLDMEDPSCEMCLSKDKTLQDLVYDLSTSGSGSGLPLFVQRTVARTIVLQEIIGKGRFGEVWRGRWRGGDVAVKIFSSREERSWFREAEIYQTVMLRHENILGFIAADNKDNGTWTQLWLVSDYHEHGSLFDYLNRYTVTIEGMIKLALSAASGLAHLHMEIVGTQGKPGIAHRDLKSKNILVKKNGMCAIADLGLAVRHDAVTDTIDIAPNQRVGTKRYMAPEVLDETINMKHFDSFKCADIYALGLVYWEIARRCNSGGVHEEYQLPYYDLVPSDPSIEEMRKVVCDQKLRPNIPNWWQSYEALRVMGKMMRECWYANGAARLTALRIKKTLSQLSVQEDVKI
In short: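 Panel of 327 recombinant human kinases, each assayed in vitro by radiometric activity assay in duplicate at a single inhibitor concentration per compound, chosen with reference to its ULK1 inhibition. Activity remaining was expressed as percent of vehicle control, and percent inhibition was calculated as 100 minus percent activity remaining.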

[7] = target: Cyclin-dependent kinase 7 (Homo sapiens) (UniProt P50613); assay: Inhibition of human recombinant CDK7 at 500 nM related to control ULK1
Sequence of Cyclin-dependent kinase 7 (Homo sapiens) (P50613 whole entry): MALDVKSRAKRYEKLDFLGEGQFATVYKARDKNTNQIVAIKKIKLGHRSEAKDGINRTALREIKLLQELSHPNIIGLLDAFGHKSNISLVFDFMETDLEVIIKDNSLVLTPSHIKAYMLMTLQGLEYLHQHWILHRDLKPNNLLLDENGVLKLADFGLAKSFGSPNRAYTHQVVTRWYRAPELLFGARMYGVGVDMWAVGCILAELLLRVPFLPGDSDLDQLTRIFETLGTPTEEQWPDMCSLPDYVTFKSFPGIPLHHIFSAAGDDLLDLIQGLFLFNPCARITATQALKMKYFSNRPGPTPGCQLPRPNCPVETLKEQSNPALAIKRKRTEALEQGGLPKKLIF

[8] = target: Homeodomain-interacting protein kinase 3 (Homo sapiens) (UniProt Q9H422); assay: Inhibition of human recombinant HIPK3 at 500 nM related to control ULK1
Sequence of Homeodomain-interacting protein kinase 3 (Homo sapiens) (Q9H422 whole entry, looked up): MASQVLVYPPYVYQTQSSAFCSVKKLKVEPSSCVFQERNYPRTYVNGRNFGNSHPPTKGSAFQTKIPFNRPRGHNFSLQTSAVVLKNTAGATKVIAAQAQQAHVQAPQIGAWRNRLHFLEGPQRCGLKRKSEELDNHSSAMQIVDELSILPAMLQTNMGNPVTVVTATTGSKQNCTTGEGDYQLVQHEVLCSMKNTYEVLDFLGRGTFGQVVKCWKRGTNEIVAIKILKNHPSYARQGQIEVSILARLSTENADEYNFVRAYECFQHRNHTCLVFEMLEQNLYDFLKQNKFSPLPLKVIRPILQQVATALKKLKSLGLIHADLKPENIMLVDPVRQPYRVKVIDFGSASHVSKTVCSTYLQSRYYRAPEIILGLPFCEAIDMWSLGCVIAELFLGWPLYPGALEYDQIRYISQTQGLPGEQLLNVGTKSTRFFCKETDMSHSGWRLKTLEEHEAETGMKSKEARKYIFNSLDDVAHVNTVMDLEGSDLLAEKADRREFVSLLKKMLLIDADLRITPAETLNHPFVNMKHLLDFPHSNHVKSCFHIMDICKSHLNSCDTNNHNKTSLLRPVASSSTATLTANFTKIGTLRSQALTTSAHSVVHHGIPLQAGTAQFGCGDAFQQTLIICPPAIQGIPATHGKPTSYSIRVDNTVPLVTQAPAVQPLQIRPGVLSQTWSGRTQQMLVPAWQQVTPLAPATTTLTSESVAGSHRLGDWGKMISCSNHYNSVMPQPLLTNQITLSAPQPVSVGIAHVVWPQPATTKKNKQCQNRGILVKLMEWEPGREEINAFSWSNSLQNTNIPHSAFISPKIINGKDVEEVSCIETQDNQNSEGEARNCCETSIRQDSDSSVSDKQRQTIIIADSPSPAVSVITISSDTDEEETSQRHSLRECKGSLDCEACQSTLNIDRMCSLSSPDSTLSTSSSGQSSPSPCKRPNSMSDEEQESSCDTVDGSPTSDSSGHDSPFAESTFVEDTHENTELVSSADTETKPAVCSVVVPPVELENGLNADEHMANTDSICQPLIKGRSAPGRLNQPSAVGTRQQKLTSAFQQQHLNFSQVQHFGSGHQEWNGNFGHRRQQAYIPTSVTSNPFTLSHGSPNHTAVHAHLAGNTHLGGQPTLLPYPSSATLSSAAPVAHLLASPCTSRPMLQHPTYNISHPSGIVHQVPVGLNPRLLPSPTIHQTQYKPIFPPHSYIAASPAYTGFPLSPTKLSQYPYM

[9] = target: Mitogen-activated protein kinase kinase kinase 9 (Homo sapiens) (UniProt P80192); assay: Inhibition of human recombinant MLK1 at 500 nM related to control ULK1
Sequence of Mitogen-activated protein kinase kinase kinase 9 (Homo sapiens) (P80192 whole entry, looked up): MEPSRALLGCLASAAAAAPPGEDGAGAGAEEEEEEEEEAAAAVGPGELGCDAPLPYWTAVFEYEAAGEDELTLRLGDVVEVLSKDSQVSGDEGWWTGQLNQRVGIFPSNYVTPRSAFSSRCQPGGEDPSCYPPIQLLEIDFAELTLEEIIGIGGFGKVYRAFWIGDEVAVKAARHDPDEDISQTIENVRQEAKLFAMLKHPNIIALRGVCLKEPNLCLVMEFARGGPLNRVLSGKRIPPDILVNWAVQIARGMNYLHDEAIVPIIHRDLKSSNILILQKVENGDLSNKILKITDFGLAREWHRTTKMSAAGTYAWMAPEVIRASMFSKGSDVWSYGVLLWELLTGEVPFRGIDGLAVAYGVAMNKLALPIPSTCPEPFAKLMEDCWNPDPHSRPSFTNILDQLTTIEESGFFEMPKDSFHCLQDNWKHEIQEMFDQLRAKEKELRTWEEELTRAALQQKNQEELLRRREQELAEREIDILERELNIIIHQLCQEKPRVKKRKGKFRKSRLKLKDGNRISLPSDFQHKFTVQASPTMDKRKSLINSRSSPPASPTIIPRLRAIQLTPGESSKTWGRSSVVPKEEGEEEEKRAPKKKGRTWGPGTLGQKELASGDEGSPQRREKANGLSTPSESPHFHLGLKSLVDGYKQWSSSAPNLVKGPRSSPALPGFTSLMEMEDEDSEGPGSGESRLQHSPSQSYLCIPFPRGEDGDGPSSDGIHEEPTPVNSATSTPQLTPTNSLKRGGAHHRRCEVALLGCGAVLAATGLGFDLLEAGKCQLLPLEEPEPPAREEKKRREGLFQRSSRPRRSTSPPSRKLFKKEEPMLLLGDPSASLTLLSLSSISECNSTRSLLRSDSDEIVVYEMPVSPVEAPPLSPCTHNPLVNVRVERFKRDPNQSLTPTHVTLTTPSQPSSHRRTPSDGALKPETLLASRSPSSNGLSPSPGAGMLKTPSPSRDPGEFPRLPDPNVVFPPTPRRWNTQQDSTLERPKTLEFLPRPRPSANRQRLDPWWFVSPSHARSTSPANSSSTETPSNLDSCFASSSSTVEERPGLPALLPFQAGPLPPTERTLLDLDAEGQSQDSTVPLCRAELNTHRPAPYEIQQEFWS

O=C(N[C@@H](C1CC1)C(F)(F)F)c1cc(-c2cnn3cc(-c4ccc(F)cc4)cnc23)cs1
fold change (FC) [1]: 0.04

CC(C)[C@H](NC(=O)c1cc(-c2cnn3cc(-c4ccc(OCCN5CCCCC5)cc4)cnc23)cs1)C(F)(F)F
inhibition [2]: 3%

CNC(=O)c1ccccc1Oc1nc(Nc2cc(OC)c(OC)c(OC)c2)ncc1Br
inhibition [3]: 2% | inhibition [4]: 0% | inhibition [5]: 0% | fold change (FC) [6]: 0.2 | fold change (FC) [7]: 0.39 | fold change (FC) [8]: 0.08 | fold change (FC) [9]: 1.18
